Results on two molecules are retold here after ChEMBL document CHEMBL4342523, “Discovery and Development of S6821 and S7958 as Potent TAS2R8 Antagonists” (J Med Chem, 2020).

The structures appear in SMILES notation. Converted amounts (≈) assume the structure as drawn. The source made the active and inactive calls. The rule behind the calls is not given here.

The target in data set [1] is Taste receptor type 2 member 16 (Homo sapiens) (UniProt Q9NYV7). Briefly: Antagonist activity at recombinant human TAS2R16 transiently expressed in HEK293T co-expressing Galpha16gust44 assessed as inhibition of salicin-induced intracellular calcium level by measuring remaining activity at 25 uM by fluo-4AM dye based FLIPR assay relative to control. It is filed as functional, cell-based. (Calcium flux is commonly read through the fluorescence of an indicator in the cells.)
Sequence of Taste receptor type 2 member 16 (Homo sapiens) (Q9NYV7 whole entry): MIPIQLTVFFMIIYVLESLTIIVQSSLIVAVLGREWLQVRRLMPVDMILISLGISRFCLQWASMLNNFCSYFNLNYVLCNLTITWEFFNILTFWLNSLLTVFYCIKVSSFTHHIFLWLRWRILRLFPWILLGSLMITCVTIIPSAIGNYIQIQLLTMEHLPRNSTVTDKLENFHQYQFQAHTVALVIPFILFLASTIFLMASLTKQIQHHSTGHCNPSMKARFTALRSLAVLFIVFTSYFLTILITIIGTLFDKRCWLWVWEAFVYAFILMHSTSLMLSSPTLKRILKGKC

The target of data set [2] is Taste receptor type 2 member 9 (Homo sapiens) (UniProt Q9NYW1). Briefly: Antagonist activity at recombinant human TAS2R9 transiently expressed in HEK293T co-expressing Galpha16gust44 assessed as inhibition of ofloxacin-induced intracellular calcium level by measuring remaining activity at 25 uM by fluo-4AM dye based FLIPR assay relative to control. Type of data set: functional, cell-based.
Sequence of Taste receptor type 2 member 9 (Homo sapiens) (Q9NYW1 whole entry): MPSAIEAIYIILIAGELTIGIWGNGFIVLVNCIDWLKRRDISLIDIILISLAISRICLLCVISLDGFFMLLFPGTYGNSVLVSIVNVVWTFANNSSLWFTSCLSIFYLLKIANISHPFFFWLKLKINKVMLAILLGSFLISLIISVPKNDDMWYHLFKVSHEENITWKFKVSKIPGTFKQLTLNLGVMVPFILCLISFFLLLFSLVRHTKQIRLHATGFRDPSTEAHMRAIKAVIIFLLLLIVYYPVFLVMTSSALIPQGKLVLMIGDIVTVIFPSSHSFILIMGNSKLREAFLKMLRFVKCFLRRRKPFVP

For data set [3], the target named is T1, Taste receptor type 2 member 1 (Homo sapiens) (UniProt Q9NYW7).
T1 sequence (whole entry): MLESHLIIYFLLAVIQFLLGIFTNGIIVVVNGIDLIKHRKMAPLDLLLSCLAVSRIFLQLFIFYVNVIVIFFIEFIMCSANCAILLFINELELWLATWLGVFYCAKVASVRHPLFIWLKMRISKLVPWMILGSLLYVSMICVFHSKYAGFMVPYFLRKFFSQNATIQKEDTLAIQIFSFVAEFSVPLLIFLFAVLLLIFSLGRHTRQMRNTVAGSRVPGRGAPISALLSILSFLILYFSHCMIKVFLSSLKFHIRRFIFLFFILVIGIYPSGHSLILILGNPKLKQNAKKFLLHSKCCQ
Briefly: Antagonist activity at recombinant human TAS2R1 transiently expressed in HEK293T co-expressing Galpha16gust44 assessed as inhibition of picric acid-induced intracellular calcium level by measuring remaining activity at 25 uM by fluo-4AM dye based FLIPR assay relative to control. Type of data set: functional, cell-based.

Data set [4] in a line: Stability of the compound in pH 7.1 buffer assessed as parent compound remaining measured after 24 hrs at 100 degC. Type of data set: physicochemical. The following applies: read-out: Stability.
Data set [5] concerns the target Taste receptor type 2 member 30 (Homo sapiens) (UniProt P59541). Briefly: Antagonist activity at recombinant human TAS2R30 transiently expressed in HEK293T co-expressing Galpha16gust44 assessed as inhibition of denatonium-induced intracellular calcium level by measuring remaining activity at 25 uM by fluo-4AM dye based FLIPR assay relative to control. It is filed as functional, cell-based.

The target in data set [6] is Taste receptor type 2 member 5 (Homo sapiens) (UniProt Q9NYW4). Briefly: Antagonist activity at recombinant human TAS2R5 transiently expressed in HEK293T co-expressing Galpha16gust44 assessed as inhibition of picoline-induced intracellular calcium level by measuring remaining activity at 25 uM by fluo-4AM dye based FLIPR assay relative to control. It is filed as functional, cell-based.
Sequence of Taste receptor type 2 member 5 (Homo sapiens) (Q9NYW4 whole entry): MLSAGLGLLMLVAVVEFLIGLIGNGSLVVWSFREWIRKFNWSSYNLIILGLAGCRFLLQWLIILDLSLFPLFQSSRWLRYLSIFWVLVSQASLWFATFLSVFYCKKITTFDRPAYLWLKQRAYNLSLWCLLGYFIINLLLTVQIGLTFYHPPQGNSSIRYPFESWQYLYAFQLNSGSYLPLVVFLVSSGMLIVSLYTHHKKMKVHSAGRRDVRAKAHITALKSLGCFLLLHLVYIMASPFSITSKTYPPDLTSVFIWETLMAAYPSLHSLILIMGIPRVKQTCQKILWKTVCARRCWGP

For data set [7], the target named is Taste receptor type 2 member 31 (Homo sapiens) (UniProt P59538). Briefly: Antagonist activity at recombinant human TAS2R31 transiently expressed in HEK293T co-expressing Galpha16gust44 assessed as inhibition of aristolochic acid-induced intracellular calcium level by measuring remaining activity at 25 uM by fluo-4AM dye based FLIPR assay relative to control. It is filed as functional, cell-based.
Sequence of Taste receptor type 2 member 31 (Homo sapiens) (P59538 whole entry): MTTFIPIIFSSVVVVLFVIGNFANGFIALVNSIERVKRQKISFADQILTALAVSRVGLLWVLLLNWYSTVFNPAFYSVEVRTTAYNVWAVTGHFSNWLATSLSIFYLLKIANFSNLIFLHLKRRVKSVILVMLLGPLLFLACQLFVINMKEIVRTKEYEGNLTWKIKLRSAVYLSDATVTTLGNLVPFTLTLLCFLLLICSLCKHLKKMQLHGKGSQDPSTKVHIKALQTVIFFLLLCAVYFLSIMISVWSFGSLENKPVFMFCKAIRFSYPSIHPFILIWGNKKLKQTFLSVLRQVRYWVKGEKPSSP

The target in data set [8] is Taste receptor type 2 member 3 (Homo sapiens) (UniProt Q9NYW6). Briefly: Antagonist activity at recombinant human TAS2R3 transiently expressed in HEK293T co-expressing Galpha16gust44 assessed as inhibition of chloroquine-induced intracellular calcium level by measuring remaining activity at 25 uM by fluo-4AM dye based FLIPR assay relative to control. Type of data set: functional, cell-based.
Sequence of Taste receptor type 2 member 3 (Homo sapiens) (Q9NYW6 whole entry): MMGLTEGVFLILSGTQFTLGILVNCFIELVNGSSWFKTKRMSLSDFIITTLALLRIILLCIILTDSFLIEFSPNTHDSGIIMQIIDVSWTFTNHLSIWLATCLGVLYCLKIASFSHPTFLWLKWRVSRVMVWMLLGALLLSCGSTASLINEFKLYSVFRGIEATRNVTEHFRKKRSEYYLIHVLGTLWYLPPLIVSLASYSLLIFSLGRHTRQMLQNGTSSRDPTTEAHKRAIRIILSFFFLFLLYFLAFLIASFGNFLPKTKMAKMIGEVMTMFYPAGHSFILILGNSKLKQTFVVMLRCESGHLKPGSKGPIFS

The target in data set [9] is Taste receptor type 2 member 7 (Homo sapiens) (UniProt Q9NYW3). Briefly: Antagonist activity at recombinant human TAS2R7 transiently expressed in HEK293T co-expressing Galpha16gust44 assessed as inhibition of chloroquine-induced intracellular calcium level by measuring remaining activity at 25 uM by fluo-4AM dye based FLIPR assay relative to control. Type of data set: functional, cell-based.
Sequence of Taste receptor type 2 member 7 (Homo sapiens) (Q9NYW3 whole entry): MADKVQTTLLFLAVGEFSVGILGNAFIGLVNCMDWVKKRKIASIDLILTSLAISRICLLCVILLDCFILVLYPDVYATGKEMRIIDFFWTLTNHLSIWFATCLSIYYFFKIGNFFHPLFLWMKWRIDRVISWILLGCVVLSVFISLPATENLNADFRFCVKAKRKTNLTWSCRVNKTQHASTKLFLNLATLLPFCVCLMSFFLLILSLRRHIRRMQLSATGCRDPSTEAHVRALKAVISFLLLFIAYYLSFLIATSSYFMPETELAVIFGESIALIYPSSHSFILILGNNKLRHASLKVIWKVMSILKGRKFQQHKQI

For a further data set, the system named is Homo sapiens. Briefly: In vivo antagonist activity at TAS2R8 in human assessed as reduction in coffee-inudced bitterness at 5 uM by 2-AFC test. Type of data set: functional. The method, boiled down: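 Paired coffee test: 1.5× coffee with milk versus same with 5 μM compound added from ethanol stock; trained panelists chose the more bitter sample; 17 panelists × 3 replicates (51 responses).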

The target of data set [10] is Taste receptor type 2 member 13 (Homo sapiens) (UniProt Q9NYV9). Briefly: Antagonist activity at recombinant human TAS2R13 transiently expressed in HEK293T co-expressing Galpha16gust44 assessed as inhibition of oxyphenonium-induced intracellular calcium level by measuring remaining activity at 25 uM by fluo-4AM dye based FLIPR assay relative to control. It is filed as functional, cell-based.
Sequence of Taste receptor type 2 member 13 (Homo sapiens) (Q9NYV9 whole entry): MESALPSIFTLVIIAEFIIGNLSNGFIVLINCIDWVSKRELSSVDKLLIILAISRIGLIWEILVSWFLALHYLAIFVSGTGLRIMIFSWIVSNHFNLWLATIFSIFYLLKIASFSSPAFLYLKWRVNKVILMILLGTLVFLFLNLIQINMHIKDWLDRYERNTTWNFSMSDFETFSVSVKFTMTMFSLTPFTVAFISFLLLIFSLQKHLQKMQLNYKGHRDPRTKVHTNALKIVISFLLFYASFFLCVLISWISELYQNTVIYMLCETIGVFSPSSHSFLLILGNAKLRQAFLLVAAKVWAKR

Data set [11] addresses Taste receptor type 2 member 41 (Homo sapiens) (UniProt P59536). Briefly: Antagonist activity at recombinant human TAS2R41 transiently expressed in HEK293T co-expressing Galpha16gust44 assessed as inhibition of picric acid-induced intracellular calcium level by measuring remaining activity at 25 uM by fluo-4AM dye based FLIPR assay relative to control. Type of data set: functional, cell-based.

The target of data set [12] is T2, Taste receptor type 2 member 14 (Homo sapiens) (UniProt Q9NYV8).
T2 sequence (whole entry): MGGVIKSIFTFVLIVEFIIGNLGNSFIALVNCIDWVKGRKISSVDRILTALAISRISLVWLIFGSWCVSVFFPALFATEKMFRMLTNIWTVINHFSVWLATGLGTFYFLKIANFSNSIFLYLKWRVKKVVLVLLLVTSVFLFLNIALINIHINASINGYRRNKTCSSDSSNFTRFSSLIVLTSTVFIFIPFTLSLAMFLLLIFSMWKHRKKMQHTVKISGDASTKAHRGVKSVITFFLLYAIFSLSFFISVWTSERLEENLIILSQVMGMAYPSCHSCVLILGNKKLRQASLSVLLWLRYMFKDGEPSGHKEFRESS
Briefly: Antagonist activity at recombinant human TAS2R14 transiently expressed in HEK293T co-expressing Galpha16gust44 assessed as inhibition of aristolochic acid-induced intracellular calcium level by measuring remaining activity at 25 uM by fluo-4AM dye based FLIPR assay relative to control. Type of data set: functional, cell-based.

Data set [13] concerns the target Taste receptor type 2 member 4 (Homo sapiens) (UniProt Q9NYW5). Briefly: Antagonist activity at recombinant human TAS2R4 transiently expressed in HEK293T co-expressing Galpha16gust44 assessed as inhibition of chloroquine-induced intracellular calcium level by measuring remaining activity at 25 uM by fluo-4AM dye based FLIPR assay relative to control. Type of data set: functional, cell-based.

Data set [14] is described as follows: Solubility of the compound in pH 7.1 buffer measured after 24 hrs. Type of data set: physicochemical.
The target of data set [15] is Taste receptor type 2 member 39 (Homo sapiens) (UniProt P59534). Briefly: Antagonist activity at recombinant human TAS2R39 transiently expressed in HEK293T co-expressing Galpha16gust44 assessed as inhibition of ranitidine-induced intracellular calcium level by measuring remaining activity at 25 uM by fluo-4AM dye based FLIPR assay relative to control. It is filed as functional, cell-based.
Sequence of Taste receptor type 2 member 39 (Homo sapiens) (P59534 whole entry): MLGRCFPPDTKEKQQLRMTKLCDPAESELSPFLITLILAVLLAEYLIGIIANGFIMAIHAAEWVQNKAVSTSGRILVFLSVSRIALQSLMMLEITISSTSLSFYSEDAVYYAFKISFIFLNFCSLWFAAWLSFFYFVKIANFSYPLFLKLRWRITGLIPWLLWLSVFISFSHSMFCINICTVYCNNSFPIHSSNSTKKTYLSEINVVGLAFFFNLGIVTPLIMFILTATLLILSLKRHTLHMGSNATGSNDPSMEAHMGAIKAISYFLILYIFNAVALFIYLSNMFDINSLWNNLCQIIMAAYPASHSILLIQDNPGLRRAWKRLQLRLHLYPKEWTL

Sequence of Taste receptor type 2 member 41 (Homo sapiens) (P59536 whole entry): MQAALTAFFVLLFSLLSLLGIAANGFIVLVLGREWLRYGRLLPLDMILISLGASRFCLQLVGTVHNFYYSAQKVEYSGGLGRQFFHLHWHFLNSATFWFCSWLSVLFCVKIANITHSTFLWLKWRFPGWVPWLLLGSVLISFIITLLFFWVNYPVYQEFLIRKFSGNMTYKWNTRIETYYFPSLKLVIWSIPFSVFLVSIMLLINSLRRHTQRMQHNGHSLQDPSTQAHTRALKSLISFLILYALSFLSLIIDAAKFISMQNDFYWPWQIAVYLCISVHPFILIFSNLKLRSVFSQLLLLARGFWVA
Sequence of Taste receptor type 2 member 30 (Homo sapiens) (P59541 whole entry): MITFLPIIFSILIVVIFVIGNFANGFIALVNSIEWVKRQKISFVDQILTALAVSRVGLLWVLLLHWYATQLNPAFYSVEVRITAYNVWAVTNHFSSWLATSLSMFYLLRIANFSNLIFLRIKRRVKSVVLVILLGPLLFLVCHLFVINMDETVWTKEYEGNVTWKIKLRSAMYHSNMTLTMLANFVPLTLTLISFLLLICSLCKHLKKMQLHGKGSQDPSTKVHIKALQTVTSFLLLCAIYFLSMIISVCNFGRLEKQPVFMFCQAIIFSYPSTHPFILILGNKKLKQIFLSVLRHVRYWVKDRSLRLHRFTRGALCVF
Sequence of Taste receptor type 2 member 4 (Homo sapiens) (Q9NYW5 whole entry): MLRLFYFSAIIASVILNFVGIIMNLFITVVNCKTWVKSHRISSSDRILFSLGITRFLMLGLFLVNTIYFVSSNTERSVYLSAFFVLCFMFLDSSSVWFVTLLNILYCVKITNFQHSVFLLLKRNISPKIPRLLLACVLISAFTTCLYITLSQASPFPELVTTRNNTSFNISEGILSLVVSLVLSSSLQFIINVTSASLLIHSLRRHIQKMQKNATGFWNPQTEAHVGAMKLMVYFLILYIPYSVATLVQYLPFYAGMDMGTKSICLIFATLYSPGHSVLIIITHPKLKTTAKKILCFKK

Usually solubility stands for the dissolved amount per volume that the medium holds. With `Cc1noc(C)c1Cn1cc(N2C(=O)N(Cc3cccc(O)c3)C(C)(C)C2=O)cn1`, the Activity in data set [1] turned out to be 88%; in [2], 98%; in data set [3] it was 97%; in [5] it was 43%; in data set [6], 100%; in data set [7] it was 59%. Besides, the Activity was 72% in data set [8]; 92% in data set [9]; 95% in data set [10]; 133% in data set [11]; 97% in [12]; 215% in data set [13]. In addition, the Activity in data set [15] was 150%. Moreover, the remaining at 24 h in data set [4] was greater than 99%. The outcome with Homo sapiens was Active. Also, the solubility at 24 h in data set [14] is 72 µM (≈ 29.5 µg/mL).
On to `Cc1noc(C)c1Cn1cc(N2C(=O)CN(Cc3cccc(O)c3)C2=O)cn1`, for which the Activity in data set [1] turned out to be 98%; in data set [2] it was 106%; in data set [3], 119%; in [5], 112%; in [6] it was 103%; in [7], 92%. Further, the Activity in data set [8] is 103%; in data set [9], 93%; with Homo sapiens it was greater than 78%; in data set [10], 127%; in data set [11], 99%; in data set [12], 124%. The figures for the Activity in [13] and in [15] were 117% and 74%, respectively. For the same molecule, in data set [4], the remaining at 24 h was 55%. The solubility at 24 h in data set [14] came out at 244 µM (≈ 93.1 µg/mL).
